From ChEMBL document CHEMBL4364267, “Hydrogen sulfide donating ent-kaurane and spirolactone-type 6,7-seco-ent-kaurane derivatives: Design, synthesis and antiproliferative properties” (Eur J Med Chem, 2019) come the findings set out here.

Active and inactive are the calls of the source. No cut-off for these calls is given here.

The subject of one experiment is A549. Description: Antiproliferative activity against human A549 cells assessed as reduction in cell viability after 72 hrs by MTT assay. It is filed as functional, cell-based. Particulars: A549, 72 h. Put shortly: (§1)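 MTT assay over 72 h, compounds at 64, 16, 4, 1, 0.25, 0.0625 and 0.015625 μM. MTT solution (5 mg/mL) and DMSO added afterwards, 10 min at room temperature, absorbance read at 490 nm. IC50 calculated as the mean ± SD of three independent experiments.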
In general terms: Tetrazolium assays rely on reduction of a dye to a coloured formazan, in cell work by metabolically active cells.
Consider `C=C1C(=O)[C@]23[C@H](O)[C@H]1CC[C@H]2[C@@]12CO[C@]3(O)[C@@H](O)[C@@H]1C(C)(C)CC[C@@H]2O` [ORIDONIN], for which the IC50 (as a rule, the midpoint of a concentration-inhibition curve) stood at 17.8 µM.
In the case of `C=C1C(=O)[C@]23[C@H](OC(=O)c4ccccc4C(=O)Oc4ccc(-c5cc(=S)ss5)cc4)[C@H]1CC[C@H]2[C@@]12CO[C@]3(O)[C@@H](O)[C@@H]1C(C)(C)CCC2=O`, the IC50 came to 7.69 µM.
Same read-out and setting: under `C=C1C(=O)[C@]23[C@H](O)[C@H]1CC[C@H]2[C@@]12CO[C@@]3(O)[C@@H](O)[C@@H]1C(C)(C)CC[C@@H]2OC(C)=O` stands 13.5 µM; under `C=C1C(=O)[C@]23[C@H](OC(=O)CCCC(=O)Oc4ccc(-c5cc(=S)ss5)cc4)[C@H]1CC[C@H]2[C@@]12CO[C@]3(O)[C@@H](O)[C@@H]1C(C)(C)CC[C@@H]2OC(C)=O`, 9.76 µM; under `C=C1C(=O)[C@]23[C@H](OC(=O)CCCCC4CCSS4)[C@H]1CC[C@H]2[C@@]12CO[C@]3(O)[C@@H](O)[C@@H]1C(C)(C)CC[C@@H]2OC(C)=O` (stereo partly specified), 8.65 µM.

The test system of another experiment is SGC-7901. Description: Antiproliferative activity against human SGC7901 cells assessed as reduction in cell viability after 72 hrs by MTT assay. It is filed as functional, cell-based. Conditions: SGC-7901, 72 h. A digest of the protocol: as §1
Consider `C=C1C(=O)[C@]23[C@H](O)[C@H]1CC[C@H]2[C@@]12CO[C@]3(O)[C@@H](O)[C@@H]1C(C)(C)CC[C@@H]2O` [ORIDONIN], for which the IC50 is 7.87 µM.
The same measure, in the same setting: under `C=C1C(=O)[C@]23[C@H](OC(=O)c4ccccc4C(=O)Oc4ccc(-c5cc(=S)ss5)cc4)[C@H]1CC[C@H]2[C@@]12CO[C@]3(O)[C@@H](O)[C@@H]1C(C)(C)CCC2=O` stands 14.9 µM; under `C=C1C(=O)[C@]23[C@H](O)[C@H]1CC[C@H]2[C@@]12CO[C@@]3(O)[C@@H](O)[C@@H]1C(C)(C)CC[C@@H]2OC(C)=O`, 6.45 µM.
The same measure, in the same setting: under `C=C1C(=O)[C@]23[C@H](OC(=O)CCCC(=O)Oc4ccc(-c5cc(=S)ss5)cc4)[C@H]1CC[C@H]2[C@@]12CO[C@]3(O)[C@@H](O)[C@@H]1C(C)(C)CC[C@@H]2OC(C)=O` stands 5.36 µM; under `C=C1C(=O)[C@]23[C@H](OC(=O)CCCCC4CCSS4)[C@H]1CC[C@H]2[C@@]12CO[C@]3(O)[C@@H](O)[C@@H]1C(C)(C)CC[C@@H]2OC(C)=O` (stereo partly specified), 6.02 µM.

The test system of a further experiment is K562. Description: Antiproliferative activity against human K562 cells assessed as reduction in cell viability after 72 hrs by MTT assay. It is filed as functional, cell-based. Particulars: K562, 72 h. Put shortly:
as §1
In the case of `C=C1C(=O)[C@]23[C@H](OC(=O)c4ccccc4C(=O)Oc4ccc(-c5cc(=S)ss5)cc4)[C@H]1CC[C@H]2[C@@]12CO[C@]3(O)[C@@H](O)[C@@H]1C(C)(C)CCC2=O`, the IC50 stood at 4.8 µM.
The same measure, in the same setting: under `C=C1C(=O)[C@]23[C@H](O)[C@H]1CC[C@H]2[C@@]12CO[C@@]3(O)[C@@H](O)[C@@H]1C(C)(C)CC[C@@H]2OC(C)=O` stands 4.92 µM; under `C=C1C(=O)[C@]23[C@H](OC(=O)CCCC(=O)Oc4ccc(-c5cc(=S)ss5)cc4)[C@H]1CC[C@H]2[C@@]12CO[C@]3(O)[C@@H](O)[C@@H]1C(C)(C)CC[C@@H]2OC(C)=O`, 2.02 µM; under `C=C1C(=O)[C@]23[C@H](OC(=O)CCCCC4CCSS4)[C@H]1CC[C@H]2[C@@]12CO[C@]3(O)[C@@H](O)[C@@H]1C(C)(C)CC[C@@H]2OC(C)=O` (stereo partly specified), 2.84 µM.

The subject of the next experiment is Bel-7402. Description: Antiproliferative activity against human Bel7402 cells assessed as reduction in cell viability after 72 hrs by MTT assay. In kind it is functional, cell-based. Particulars: Bel-7402, 72 h. A digest of the protocol: as §1
Turning to `C=C1C(=O)[C@]23[C@H](O)[C@H]1CC[C@H]2[C@@]12CO[C@]3(O)[C@@H](O)[C@@H]1C(C)(C)CC[C@@H]2O` [ORIDONIN], the IC50 worked out at 8.31 µM.
Same read-out and setting: under `C=C1C(=O)[C@]23[C@H](OC(=O)c4ccccc4C(=O)Oc4ccc(-c5cc(=S)ss5)cc4)[C@H]1CC[C@H]2[C@@]12CO[C@]3(O)[C@@H](O)[C@@H]1C(C)(C)CCC2=O` stands 5.34 µM.
Still for that read-out and setting: under `C=C1C(=O)[C@]23[C@H](O)[C@H]1CC[C@H]2[C@@]12CO[C@@]3(O)[C@@H](O)[C@@H]1C(C)(C)CC[C@@H]2OC(C)=O` stands 3.59 µM; under `C=C1C(=O)[C@]23[C@H](OC(=O)CCCC(=O)Oc4ccc(-c5cc(=S)ss5)cc4)[C@H]1CC[C@H]2[C@@]12CO[C@]3(O)[C@@H](O)[C@@H]1C(C)(C)CC[C@@H]2OC(C)=O`, 1.94 µM; under `C=C1C(=O)[C@]23[C@H](OC(=O)CCCCC4CCSS4)[C@H]1CC[C@H]2[C@@]12CO[C@]3(O)[C@@H](O)[C@@H]1C(C)(C)CC[C@@H]2OC(C)=O` (stereo partly specified), 2.25 µM.

A further experiment concerns L02. Description: Cytotoxicity against human L02 cells assessed as reduction in cell viability after 72 hrs by MTT assay. In kind it is cell-based. Particulars: L02, 72 h. A digest of the protocol: as §1
With `C=C1C(=O)[C@]23[C@H](O)[C@H]1CC[C@H]2[C@@]12CO[C@]3(O)[C@@H](O)[C@@H]1C(C)(C)CC[C@@H]2O` [ORIDONIN], the IC50 turned out to be 18.7 µM.
Still for that read-out and setting: under `C=C1C(=O)[C@]23[C@H](OC(=O)c4ccccc4C(=O)Oc4ccc(-c5cc(=S)ss5)cc4)[C@H]1CC[C@H]2[C@@]12CO[C@]3(O)[C@@H](O)[C@@H]1C(C)(C)CCC2=O` stands 42.6 µM; under `C=C1C(=O)[C@]23[C@H](O)[C@H]1CC[C@H]2[C@@]12CO[C@@]3(O)[C@@H](O)[C@@H]1C(C)(C)CC[C@@H]2OC(C)=O`, 22.4 µM.
The same measure, in the same setting: with `C=C1C(=O)[C@]23[C@H](OC(=O)CCCC(=O)Oc4ccc(-c5cc(=S)ss5)cc4)[C@H]1CC[C@H]2[C@@]12CO[C@]3(O)[C@@H](O)[C@@H]1C(C)(C)CC[C@@H]2OC(C)=O` the figure was 14.7 µM.
With `C=C1C(=O)[C@]23[C@H](OC(=O)CCCCC4CCSS4)[C@H]1CC[C@H]2[C@@]12CO[C@]3(O)[C@@H](O)[C@@H]1C(C)(C)CC[C@@H]2OC(C)=O` (stereo partly specified), the IC50 was found to be 41.1 µM.

Test system in the next experiment: not listed separately
Description: Induction of H2S generation in PBS containing Na2S and MB+ cocktail in presence of TCEP/L-cysteine measured at 15 to 20 mins after 20 mins compound incubation by methylene blue dye based UV-Vis spectrophotometric method. In kind it is functional.
Settings: not given
A digest of the protocol: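 Na2S standards (5–150 μM) in sodium phosphate buffer reacted 20 min at room temperature with methylene blue cocktail (FeCl3/HCl, N,N-dimethyl-1,4-phenylenediamine/HCl, Zn(OAc)2) to build a 670 nm calibration curve. Compounds from 40 mM THF stock added to phosphate buffer with 1 mM TCEP or L-cysteine. Aliquots taken into the cocktail at set times, incubated 20 min, read at 670 nm. Mean of three experiments.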
As to `C=C1C(=O)[C@]23[C@H](OC(=O)c4ccccc4C(=O)Oc4ccc(-c5cc(=S)ss5)cc4)[C@H]1CC[C@H]2[C@@]12CO[C@]3(O)[C@@H](O)[C@@H]1C(C)(C)CCC2=O`, the result was Active.
Take `C=C1C(=O)[C@]23[C@H](OC(=O)CCCCC4CCSS4)[C@H]1CC[C@H]2[C@@]12CO[C@]3(O)[C@@H](O)[C@@H]1C(C)(C)CC[C@@H]2OC(C)=O` (stereo partly specified): the result was Active.

In another experiment the test system is PBMC. Description: Cytotoxicity against human PBMC assessed as reduction in cell viability after 72 hrs by MTT assay. In kind it is cell-based.
Settings: not given
Put shortly:
as §1
For the molecule `C=C1C(=O)[C@]23[C@H](O)[C@H]1CC[C@H]2[C@@]12CO[C@]3(O)[C@@H](O)[C@@H]1C(C)(C)CC[C@@H]2O` [ORIDONIN], the IC50 was over 50 µM.
The same measure, in the same setting: under `C=C1C(=O)[C@]23[C@H](OC(=O)c4ccccc4C(=O)Oc4ccc(-c5cc(=S)ss5)cc4)[C@H]1CC[C@H]2[C@@]12CO[C@]3(O)[C@@H](O)[C@@H]1C(C)(C)CCC2=O` stands over 50 µM.
As to `C=C1C(=O)[C@]23[C@H](O)[C@H]1CC[C@H]2[C@@]12CO[C@@]3(O)[C@@H](O)[C@@H]1C(C)(C)CC[C@@H]2OC(C)=O`, the IC50 was over 50 µM.
Same read-out and setting: under `C=C1C(=O)[C@]23[C@H](OC(=O)CCCC(=O)Oc4ccc(-c5cc(=S)ss5)cc4)[C@H]1CC[C@H]2[C@@]12CO[C@]3(O)[C@@H](O)[C@@H]1C(C)(C)CC[C@@H]2OC(C)=O` stands over 50 µM; under `C=C1C(=O)[C@]23[C@H](OC(=O)CCCCC4CCSS4)[C@H]1CC[C@H]2[C@@]12CO[C@]3(O)[C@@H](O)[C@@H]1C(C)(C)CC[C@@H]2OC(C)=O` (stereo partly specified), 28.8 µM.
